pIC50, pKd: −log10 of the molar value. Non-standard residues stand in square brackets, D forms with d. Residues, ends and D or L forms follow the SMILES beside them. *: point of attachment. 1Nal = N[C@@H](Cc1cccc2ccccc12)C(=O)O; 2Nal = N[C@@H](Cc1ccc2ccccc2c1)C(=O)O; Bta = N[C@@H](Cc1csc2ccccc12)C(=O)O; Pen = CC(C)(S)[C@H](N)C(=O)O; Tle = CC(C)(C)[C@H](N)C(=O)O; Nicotinoyl = O=C(c1cccnc1)*

Series [1] deals with T1, Golgi-associated PDZ and coiled-coil motif-containing protein (Homo sapiens, UniProt Q9HD26). Nature of the series: Binding affinity to C-terminal His6 tagged CAL PDZ domain (unknown origin) expressed in Escherichia coli BL21 incubated for 1 hr by fluorescence polarization assay.
Series [2] concerns the target T2, Na(+)/H(+) exchange regulatory cofactor NHE-RF2 (Homo sapiens, UniProt Q15599). Nature of the series: Binding affinity to NHERF2 PDZ1 domain (unknown origin) expressed in Escherichia coli BL21 incubated for 1 hr by fluorescence polarization based competition assay. Put shortly:
(§1)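 CAL, NHERF1 and NHERF2 PDZ domains carried a C-terminal His6 tag, were expressed in E. coli BL21 (0.1 mM IPTG, 16 h at 18 °C) and purified on Ni-NTA. For direct binding, 50 nM fluorescein-labelled peptide was titrated with PDZ protein (0–2.5 μM CAL; 0–25 μM NHERF1/2) in PBS pH 7.4 with 0.01% Triton X-100 and 2 mM TCEP for 1 h at room temperature. Fluorescence polarization gave KD; n = 3.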
In general terms: In fluorescence polarisation assays a small probe gives low polarisation when free and higher when bound to something large.

Series [3] has as its target T3, Na(+)/H(+) exchange regulatory cofactor NHE-RF1 (Homo sapiens, UniProt O14745).
T3 sequence (O14745 whole entry): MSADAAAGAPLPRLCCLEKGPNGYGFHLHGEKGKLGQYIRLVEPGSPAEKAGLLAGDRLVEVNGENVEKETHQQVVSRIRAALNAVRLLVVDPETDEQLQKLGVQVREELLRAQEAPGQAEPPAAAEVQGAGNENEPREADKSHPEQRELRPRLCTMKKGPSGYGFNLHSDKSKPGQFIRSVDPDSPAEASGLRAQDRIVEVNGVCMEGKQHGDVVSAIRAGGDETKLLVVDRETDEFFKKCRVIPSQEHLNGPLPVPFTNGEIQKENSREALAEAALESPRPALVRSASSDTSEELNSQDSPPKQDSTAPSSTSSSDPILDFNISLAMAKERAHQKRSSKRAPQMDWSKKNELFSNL
Description: Binding affinity to NHERF1 PDZ1 domain (unknown origin) expressed in Escherichia coli BL21 incubated for 1 hr by fluorescence polarization based competition assay. The method in brief:
as §1

Series [4] has as its target T2, Na(+)/H(+) exchange regulatory cofactor NHE-RF2. Nature of the series: Binding affinity to NHERF2 PDZ2 domain (unknown origin) expressed in Escherichia coli BL21 incubated for 1 hr by fluorescence polarization based competition assay.
For series [5], the target named is T1, Golgi-associated PDZ and coiled-coil motif-containing protein. Nature of the series: Binding affinity to C-terminal His6 tagged CAL PDZ domain (unknown origin) expressed in Escherichia coli BL21 incubated for 1 hr using FAM-ANSRWPTSII-OH probe by fluorescence polarization based competition assay.
Series [6] has the same target. Description: Binding affinity to C-terminal His6 tagged CAL PDZ domain (unknown origin) expressed in Escherichia coli BL21 incubated for 1 hr using FAM-22 probe by fluorescence polarization based competition assay.
Series [7] in a line: Drug uptake in human HeLa cells at 5 uM incubated for 2 hrs by flow cytometry relative to CPP9. The format is ADME, cell-based. The method in brief:
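Naphthofluorescein-labelled cyclic peptides (5 μM final, 0.5% DMSO, in DMEM with 10% FBS) were applied to HeLa cells, seeded the day before at 15 × 10^4 per well, for 2 h at 37 °C. Cells were washed with cold DPBS, trypsinized and analysed by flow cytometry. Mean fluorescence was expressed as % of CPP9; n = 3.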
(In flow cytometry, cells or beads pass a laser one at a time.)

T2 sequence (Q15599 whole entry, the tested form may be a part): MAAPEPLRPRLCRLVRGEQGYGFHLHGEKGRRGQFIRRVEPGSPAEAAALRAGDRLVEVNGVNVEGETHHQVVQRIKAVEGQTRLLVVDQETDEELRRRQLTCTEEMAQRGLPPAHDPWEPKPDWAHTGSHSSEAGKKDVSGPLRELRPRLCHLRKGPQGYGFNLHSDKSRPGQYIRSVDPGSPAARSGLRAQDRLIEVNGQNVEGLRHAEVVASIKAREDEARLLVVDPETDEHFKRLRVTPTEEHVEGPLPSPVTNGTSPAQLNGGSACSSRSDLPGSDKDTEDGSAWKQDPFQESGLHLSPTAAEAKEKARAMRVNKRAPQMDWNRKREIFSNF

For orientation: pKd means the Kd on a negative log10 scale, so that one unit is a factor of ten. Higher therefore signals a low Kd. Regarding `C[C@@H](O)[C@H](NC(=O)[C@@H](NC(=O)[C@H](CCC(N)=O)NC(=O)[C@H](Cc1c[nH]c2ccccc12)NC(=O)[C@H](Cc1ccc2ccccc2c1)NC(=O)[C@H](CCCNC(=N)N)NC(=O)[C@H](CCCNC(=N)N)NC(=O)[C@@H](CCCNC(=N)N)NC(=O)[C@H](CS)NC(=O)CCNC(=S)Nc1ccc(-c2c3ccc(=O)cc-3oc3cc(O)ccc23)c(C(=O)O)c1)C(C)(C)S)C(=O)N[C@@H](CCCNC(=N)N)C(=O)N[C@H](C(=O)O)C(C)(C)C`, the pKd in series [1] was 6.95; in series [2], 5.73; in series [3] it was 5.79; in series [4], 5.39.
For `C[C@@H](O)[C@H](NC(=O)[C@@H](NC(=O)[C@@H]1CCCCN1C(=O)[C@H](Cc1csc2ccccc12)NC(=O)[C@H](Cc1ccc2ccccc2c1)NC(=O)[C@H](CCCNC(=N)N)NC(=O)[C@H](CCCNC(=N)N)NC(=O)[C@@H](CCCNC(=N)N)NC(=O)[C@H](CS)NC(=O)COCCOCCNC(=S)Nc1ccc2c(c1)C(=O)OC21c2ccc(O)cc2Oc2cc(O)ccc21)C(C)(C)S)C(=O)N[C@@H](CCCNC(=N)N)C(=O)N[C@H](C(=O)O)C(C)(C)C`, in that order: 8.22, 5.86, 6.11 and 5.13.
The pIC50 is −log10 of the IC50, conventionally taken in molar units. Higher therefore signals a small IC50. Consider `CC(=O)N[C@@H](CCCNC(=N)N)C(=O)N[C@@H](CCCNC(=N)N)C(=O)N[C@@H](Cc1ccccc1)C(=O)N[C@@H](Cc1c[nH]c2ccccc12)C(=O)N[C@@H](CCC(N)=O)C(=O)N[C@@H](CS)C(=O)N[C@H](C(=O)N[C@@H](CCCCNC(=N)N)C(=O)N[C@H](C(=O)O)C(C)(C)C)[C@@H](C)O`, for which, in series [5], the pIC50 was 5.62.
`C[C@@H](O)[C@H](NC(=O)[C@@H](NC(=O)[C@@H]1CCCN1C(=O)[C@H](Cc1csc2ccccc12)NC(=O)[C@H](Cc1ccc2ccccc2c1)NC(=O)[C@H](CCCNC(=N)N)NC(=O)[C@H](CCCNC(=N)N)NC(=O)[C@@H](CCCNC(=N)N)NC(=O)[C@H](CS)NC(=O)COCCOCCNC(=S)Nc1ccc2c(c1)C(=O)OC21c2ccc(O)cc2Oc2cc(O)ccc21)C(C)(C)S)C(=O)N[C@@H](CCCNC(=N)N)C(=O)N[C@H](C(=O)O)C(C)(C)C`: the pKd is 7.06 in series [1], 5.22 in series [2], 5.40 in series [3] and 5.12 in series [4].
`CC(=O)N[C@@H](CS)C(=O)N[C@@H](CCCNC(=N)N)C(=O)N[C@@H](CCCNC(=N)N)C(=O)N[C@@H](CCCNC(=N)N)C(=O)N[C@@H](Cc1ccccc1)C(=O)N[C@@H](Cc1cccc2ccccc12)C(=O)N[C@@H](CCC(N)=O)C(=O)N[C@@H](CS)C(=O)N[C@H](C(=O)N[C@@H](CCCNC(=N)N)C(=O)N[C@H](C(=O)O)C(C)(C)C)[C@@H](C)O` (Ac-CRRRF[1Nal]QCTR[Tle]-OH) gave a pIC50 in series [6] of 5.74.
With `CC(=O)N[C@@H](CS)C(=O)N[C@@H](CCCNC(=N)N)C(=O)N[C@@H](CCCNC(=N)N)C(=O)N[C@@H](CCCNC(=N)N)C(=O)N[C@@H](Cc1cccc2ccccc12)C(=O)N[C@@H](Cc1c[nH]c2ccccc12)C(=O)N[C@@H](CCC(N)=O)C(=O)N[C@H](C(=O)N[C@H](C(=O)N[C@@H](CCCNC(=N)N)C(=O)N[C@H](C(=O)O)C(C)(C)C)[C@@H](C)O)C(C)(C)S` (Ac-CRRR[1Nal]WQ[Pen]TR[Tle]-OH), the pIC50 in series [6] was 6.82.
In the case of `CC(=O)N[C@@H](CS)C(=O)N[C@@H](CCCNC(=N)N)C(=O)N[C@@H](CCCNC(=N)N)C(=O)N[C@@H](CCCNC(=N)N)C(=O)N[C@@H](Cc1ccc2ccccc2c1)C(=O)N[C@@H](Cc1c[nH]c2ccccc12)C(=O)N[C@@H](CCC(N)=O)C(=O)N[C@H](C(=O)N[C@H](C(=O)N[C@@H](CCCNC(=N)N)C(=O)N[C@H](C(=O)O)C(C)(C)C)[C@@H](C)O)C(C)(C)S` (Ac-CRRR[2Nal]WQ[Pen]TR[Tle]-OH), in series [6], the pIC50 is 6.82.
In turn, `CC(=O)N[C@@H](CS)C(=O)N[C@@H](CCCNC(=N)N)C(=O)N[C@H](CCCNC(=N)N)C(=O)N[C@@H](CCCNC(=N)N)C(=O)N[C@@H](Cc1ccc2ccccc2c1)C(=O)N[C@@H](Cc1c[nH]c2ccccc12)C(=O)N[C@@H](CCC(N)=O)C(=O)N[C@H](C(=O)N[C@H](C(=O)N[C@@H](CCCNC(=N)N)C(=O)N[C@H](C(=O)O)C(C)(C)C)[C@@H](C)O)C(C)(C)S` (Ac-CR[dR]R[2Nal]WQ[Pen]TR[Tle]-OH) came in with a Drug uptake in series [7] of 17%.
`CC(=O)N[C@@H](CS)C(=O)N[C@H](CCCNC(=N)N)C(=O)N[C@@H](CCCNC(=N)N)C(=O)N[C@@H](CCCNC(=N)N)C(=O)N[C@@H](Cc1ccc2ccccc2c1)C(=O)N[C@@H](Cc1c[nH]c2ccccc12)C(=O)N[C@@H](CCC(N)=O)C(=O)N[C@H](C(=O)N[C@H](C(=O)N[C@@H](CCCNC(=N)N)C(=O)N[C@H](C(=O)O)C(C)(C)C)[C@@H](C)O)C(C)(C)S` (Ac-C[dR]RR[2Nal]WQ[Pen]TR[Tle]-OH) registered a Drug uptake in series [7] of 28%. The compound further gave a pIC50 in series [6] of 6.77.
For the compound `CC(=O)N[C@@H](CS)C(=O)N[C@H](CCCNC(=N)N)C(=O)N[C@@H](CCCNC(=N)N)C(=O)N[C@@H](CCCNC(=N)N)C(=O)N[C@@H](Cc1ccc2ccccc2c1)C(=O)N[C@@H](Cc1c[nH]c2ccccc12)C(=O)N[C@H](C(=O)N[C@H](C(=O)N[C@H](C(=O)N[C@@H](CCCNC(=N)N)C(=O)N[C@H](C(=O)O)C(C)(C)C)[C@@H](C)O)C(C)(C)C)C(C)(C)S` (Ac-C[dR]RR[2Nal]W[Pen][Tle]TR[Tle]-OH), the Drug uptake in series [7] was 92%.
For the compound `CC(=O)N[C@@H](CS)C(=O)N[C@H](CCCNC(=N)N)C(=O)N[C@@H](CCCNC(=N)N)C(=O)N[C@@H](CCCNC(=N)N)C(=O)N[C@@H](Cc1ccc2ccccc2c1)C(=O)N[C@@H](Cc1csc2ccccc12)C(=O)N1CCC[C@H]1C(=O)N[C@H](C(=O)N[C@H](C(=O)N[C@@H](CCCNC(=N)N)C(=O)N[C@H](C(=O)O)C(C)(C)C)[C@@H](C)O)C(C)(C)S` (Ac-C[dR]RR[2Nal][Bta]P[Pen]TR[Tle]-OH), in series [7], the Drug uptake is 36%.
Compound `CC(=O)N[C@@H](CS)C(=O)N[C@H](CCCNC(=N)N)C(=O)N[C@@H](CCCNC(=N)N)C(=O)N[C@@H](CCCNC(=N)N)C(=O)N[C@@H](Cc1ccc2ccccc2c1)C(=O)N[C@@H](Cc1csc2ccccc12)C(=O)N[C@H](C(=O)N[C@H](C(=O)N[C@H](C(=O)N[C@@H](CCCNC(=N)N)C(=O)N[C@H](C(=O)O)C(C)(C)C)[C@@H](C)O)C(C)(C)C)C(C)(C)S` (Ac-C[dR]RR[2Nal][Bta][Pen][Tle]TR[Tle]-OH) registered a Drug uptake in series [7] of 518%. Also, the pIC50 in series [6] was 6.62.
In series [7], `CC(=O)N[C@@H](CS)C(=O)N[C@H](CCCNC(=N)N)C(=O)N[C@H](CCCNC(=N)N)C(=O)N[C@@H](CCCNC(=N)N)C(=O)N[C@@H](Cc1ccc2ccccc2c1)C(=O)N[C@@H](Cc1c[nH]c2ccccc12)C(=O)N[C@@H](CCC(N)=O)C(=O)N[C@H](C(=O)N[C@H](C(=O)N[C@@H](CCCNC(=N)N)C(=O)N[C@H](C(=O)O)C(C)(C)C)[C@@H](C)O)C(C)(C)S` (Ac-C[dR][dR]R[2Nal]WQ[Pen]TR[Tle]-OH) showed a Drug uptake of 23%.
`CC(=O)N[C@@H](CCCNC(=N)N)C(=O)N[C@@H](CCCNC(=N)N)C(=O)N[C@@H](Cc1ccccc1)C(=O)N[C@@H](Cc1c[nH]c2ccccc12)C(=O)N[C@@H](CCC(N)=O)C(=O)N[C@@H](CS)C(=O)N[C@H](C(=O)N[C@@H](CCCCNC(=O)c1cccnc1)C(=O)N[C@H](C(=O)O)C(C)(C)C)[C@@H](C)O` (Ac-RRFWQCTK(Nicotinoyl)[Tle]-OH) gave a pIC50 in series [5] of 5.66.
On the same count and under the same terms, for `CC(=O)N[C@@H](CCCNC(=N)N)C(=O)N[C@@H](CCCNC(=N)N)C(=O)N[C@@H](Cc1ccccc1)C(=O)N[C@@H](Cc1c[nH]c2ccccc12)C(=O)N[C@H](CS)C(=O)N[C@@H](CS)C(=O)N[C@H](C(=O)N[C@@H](CCCNC(=N)N)C(=O)N[C@H](C(=O)O)C(C)(C)C)[C@@H](C)O` (Ac-RRFW[dC]CTR[Tle]-OH) the value was 5.00.

(Values after ChEMBL document CHEMBL4699666, “Cyclic Peptidyl Inhibitors against CAL/CFTR Interaction for Treatment of Cystic Fibrosis” (J Med Chem, 2020).)
